According to ChEMBL document CHEMBL4680191, “Discovery of novel akt1 inhibitor induces autophagy associated death in hepatocellular carcinoma cells” (Eur J Med Chem, 2020):
Activity calls are given as the source filed them. No cut-off for these calls is given here.

Legend:
Huh-7 [1] = assay: Cytotoxicity against human Huh-7 cells assessed as reduction in cell viability by MTT assay; format: functional, cell-based
Method in brief: (§1)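 Hepatoma cells were grown in DMEM with 10% FBS and streptomycin, then treated with compounds. Viability was read by MTT.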

Homo sapiens = species on record: Homo sapiens; assay: Inhibition of full length human Akt1 […] mutant assessed as remaining activity at 1 uM using GRPRTSSFAEGKK as substrate incubated for 40 mins by scintillation counting method relative to control
Method in brief: (§2)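 Eurofins KinaseProfiler kinase assay on human Akt1, Akt2 and Akt3. Compounds were tested at 1 µM. Residual kinase activity is reported as % of control.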

[2] = system: RAC-beta serine/threonine-protein kinase (Homo sapiens), P31751 [S474D]; assay: Inhibition of full length human Akt2 S474D mutant assessed as remaining activity at 1 uM using GRPRTSSFAEGKK as substrate incubated for 40 mins by scintillation counting method relative to control; method in brief: as §2
Sequence of RAC-beta serine/threonine-protein kinase (Homo sapiens), P31751 [S474D] (P31751 whole entry S474D): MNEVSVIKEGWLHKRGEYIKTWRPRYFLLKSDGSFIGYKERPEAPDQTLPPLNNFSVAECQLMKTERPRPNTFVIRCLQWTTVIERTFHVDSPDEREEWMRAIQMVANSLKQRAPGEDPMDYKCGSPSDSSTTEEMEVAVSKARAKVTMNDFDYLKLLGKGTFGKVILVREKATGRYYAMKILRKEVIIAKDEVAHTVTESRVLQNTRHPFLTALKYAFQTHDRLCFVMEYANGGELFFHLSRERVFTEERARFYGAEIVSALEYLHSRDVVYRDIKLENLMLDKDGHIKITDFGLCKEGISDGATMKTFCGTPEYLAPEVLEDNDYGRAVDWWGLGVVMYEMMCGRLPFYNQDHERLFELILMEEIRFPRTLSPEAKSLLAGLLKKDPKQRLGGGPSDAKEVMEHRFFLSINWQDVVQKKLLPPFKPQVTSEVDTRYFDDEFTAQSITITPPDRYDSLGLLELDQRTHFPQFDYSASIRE

HepG2 = assay: Cytotoxicity against human HepG2 cells assessed as reduction in cell viability by MTT assay; format: functional, cell-based; method in brief: as §1
Hep 3B2 = assay: Cytotoxicity against human Hep3B cells assessed as reduction in cell viability by MTT assay; format: functional, cell-based; method in brief: as §1
[3] = biological target: RAC-gamma serine/threonine-protein kinase (Homo sapiens, UniProt Q9Y243, S472D); assay: Inhibition of full length human Akt3 S472D mutant using GRPRTSSFAEGKK as substrate incubated for 40 mins by scintillation counting method
Sequence of RAC-gamma serine/threonine-protein kinase (Q9Y243 2-479 S472D limits assumed): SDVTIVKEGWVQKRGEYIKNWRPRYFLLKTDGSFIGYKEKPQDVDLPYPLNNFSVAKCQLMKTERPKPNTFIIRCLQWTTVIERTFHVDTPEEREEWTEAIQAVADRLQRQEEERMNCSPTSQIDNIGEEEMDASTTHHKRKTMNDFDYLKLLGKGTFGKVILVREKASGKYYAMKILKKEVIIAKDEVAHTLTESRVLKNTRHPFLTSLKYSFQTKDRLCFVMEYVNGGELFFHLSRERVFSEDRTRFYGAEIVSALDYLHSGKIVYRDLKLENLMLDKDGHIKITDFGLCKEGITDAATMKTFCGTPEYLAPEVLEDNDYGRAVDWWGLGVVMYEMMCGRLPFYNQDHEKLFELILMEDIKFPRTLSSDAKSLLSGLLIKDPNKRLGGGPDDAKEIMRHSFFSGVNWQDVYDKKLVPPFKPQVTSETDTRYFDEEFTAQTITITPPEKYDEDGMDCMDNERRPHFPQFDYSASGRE
Method in brief: (§3)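 Eurofins KinaseProfiler enzymatic assay on human Akt isoforms. IC50 values are the mean of at least three independent replicates ± standard deviation.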

[4] = biological target: cAMP-dependent protein kinase catalytic subunit alpha (Homo sapiens) (UniProt P17612); assay: Inhibition of full length human PKAcalpha assessed as remaining activity at 1 uM using LRRASLG as substrate incubated for 40 mins by scintillation counting method relative to control
Method in brief: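 Run as an outsourced KinaseProfiler service, with human PKA and Akt1, Akt2 and Akt3 in the same panel. Each compound was tested at a single 1 µM concentration, and the result is reported as kinase activity remaining, as a percentage of control.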

[5] = system: RAC-gamma serine/threonine-protein kinase (Homo sapiens), Q9Y243 [S472D]; assay: Inhibition of full length human Akt3 S472D mutant assessed as remaining activity at 1 uM using GRPRTSSFAEGKK as substrate incubated for 40 mins by scintillation counting method relative to control; method in brief: as §2
Sequence of RAC-gamma serine/threonine-protein kinase (Homo sapiens), Q9Y243 [S472D] (Q9Y243 whole entry S472D): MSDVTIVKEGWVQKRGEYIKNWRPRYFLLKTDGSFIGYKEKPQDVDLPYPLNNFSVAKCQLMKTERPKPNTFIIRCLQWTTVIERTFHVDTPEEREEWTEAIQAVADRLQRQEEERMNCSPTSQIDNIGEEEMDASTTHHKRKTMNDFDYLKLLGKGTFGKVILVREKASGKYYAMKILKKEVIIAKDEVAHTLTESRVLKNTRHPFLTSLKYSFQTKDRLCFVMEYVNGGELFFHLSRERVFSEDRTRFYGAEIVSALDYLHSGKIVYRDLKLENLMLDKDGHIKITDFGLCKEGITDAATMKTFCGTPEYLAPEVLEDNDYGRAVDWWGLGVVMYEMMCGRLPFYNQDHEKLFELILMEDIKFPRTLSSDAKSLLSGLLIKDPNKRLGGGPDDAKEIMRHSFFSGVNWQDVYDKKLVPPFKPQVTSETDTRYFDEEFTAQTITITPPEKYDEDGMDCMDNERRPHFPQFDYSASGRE

[6] = Inhibition of full length human Akt1 […] mutant using GRPRTSSFAEGKK as substrate incubated for 40 mins by scintillation counting method; method in brief: as §3
SMMC-7721 = assay: Cytotoxicity against human SMMC-7721 cells assessed as reduction in cell viability by MTT assay; format: functional, cell-based; method in brief: as §1
Huh-7 [7] = assay: Induction of autophagy flux arrest in human Huh-7 cells assessed as reduction in LC3 by immunofluorescence staining based assay; format: functional, cell-based
Method in brief: (§4)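 Huh-7 cells with or without 0.2 µM compound were immunofluorescently co-stained for LC3 (autophagosome) and LAMP1 (lysosome). Co-localization was assessed by fluorescence imaging.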

Huh-7 [8] = assay: Induction of autophagy flux arrest in human Huh-7 cells assessed as reduction in LAMP1 by immunofluorescence staining based assay; format: functional, cell-based; method in brief: as §4

SMILES	IC50 (Huh-7 [1])	Activity (Homo sapiens)	Activity [2]	IC50 (HepG2)	IC50 (Hep 3B2)	IC50 [3]	Activity [4]	Activity [5]	IC50 [6]	IC50 (SMMC-7721)	Activity (Huh-7 [7])	Activity (Huh-7 [8])
CCNCC(C(=O)N1CCN(c2ncnc3sc4c(c23)CCC4)CC1)c1ccc(Cl)cc1 (stereo not given)	0.283 µM	1%	58%	0.58 µM	0.541 µM	0.101 µM	31%	21%	0.125 µM	1.25 µM		
CC(C)NCC(C(=O)N1CCN(c2ncnc3sc4c(c23)CCN(C)C4)CC1)c1ccccc1Cl (stereo not given)		96%	83%				86%	76%				
CC(C)NCC(C(=O)N1CCN(c2ncnc3sc4c(c23)CCOC4)CC1)c1ccc(Cl)cc1 (stereo not given)		78%	81%				78%	77%				
CC(C)NC[C@@H](C(=O)N1CCN(c2ncnc3c2[C@H](C)C[C@H]3O)CC1)c1ccc(Cl)cc1 [IPATASERTIB]	0.167 µM			0.268 µM	0.389 µM				0.019 µM	0.661 µM	Active	Active
CC(C)NCC(C(=O)N1CCN(c2ncnc3sc4c(c23)CCN(C(=O)N(C)C)C4)CC1)c1ccc(Cl)cc1 (stereo not given)		86%	95%				80%	87%				
CCCCNCC(C(=O)N1CCN(c2ncnc3sc4c(c23)CCC4)CC1)c1ccc(Cl)cc1 (stereo not given)	0.367 µM	1%	56%	0.914 µM	0.833 µM	0.137 µM	37%	15%	0.166 µM	1.35 µM		
CC(C)NCC(C(=O)N1CCN(c2ncnc3sc4c(c23)CCCC4)CC1)c1ccc(Cl)cc1 (stereo not given)		55%	72%				78%	63%				
CC(C)NCC(C(=O)N1CCN(c2ncnc3sc4c(c23)CCN(C(C)C)C4)CC1)c1ccc(Cl)cc1 (stereo not given)		76%	81%				84%	78%				
CC(C)NCC(C(=O)N1CCN(c2ncnc3sc4c(c23)CCN(C2CC2)C4)CC1)c1ccc(Cl)cc1 (stereo not given)		77%	71%				92%	70%				
CC(C)NCC(C(=O)N1CCN(c2ncnc3sc4c(c23)CCC4)CC1)c1ccc(Cl)cc1 (stereo not given)		11%	57%				45%	19%				
CCNCC(C(=O)N1CCN(c2ncnc3sc4c(c23)CCN(C)C4)CC1)c1ccc(Cl)cc1 (stereo not given)		95%	107%				91%	74%				
CC(C)NCC(C(=O)N1CCN(c2ncnc3sc4c(c23)CCN(C)C4)CC1)c1ccc(Cl)cc1 (stereo not given)		50%	91%				72%	69%				
CC(C)NCC(C(=O)N1CCN(c2ncnc3sc4c(c23)CCN(C)C4)CC1)c1ccc(F)cc1 (stereo not given)		88%	111%				97%	87%				
O=C(C(CNC1CCCCC1)c1ccc(Cl)cc1)N1CCN(c2ncnc3sc4c(c23)CCC4)CC1 (stereo not given)	0.159 µM	1%	51%	0.386 µM	0.294 µM	0.045 µM	29%	11%	0.051 µM	0.978 µM		
CN1CCc2c(sc3ncnc(N4CCN(C(=O)C(CNC5CCCC5)c5ccc(Cl)cc5)CC4)c23)C1 (stereo not given)		82%	81%				82%	76%				
CC(C)NCC(C(=O)N1CCN(c2ncnc3sc4c(c23)CCC4)CC1)c1ccc(F)cc1 (stereo not given)		26%	104%				77%	45%				
CN1CCc2c(sc3ncnc(N4CCN(C(=O)C(CNC5CCCCC5)c5ccc(Cl)cc5)CC4)c23)C1 (stereo not given)		84%	88%				95%	69%				
CCCCNCC(C(=O)N1CCN(c2ncnc3sc4c(c23)CCN(C)C4)CC1)c1ccc(Cl)cc1 (stereo not given)		81%	93%				81%	84%				
COc1ccc(C(CNC(C)C)C(=O)N2CCN(c3ncnc4sc5c(c34)CCN(C)C5)CC2)cc1 (stereo not given)		81%	78%				95%	76%				
CCCN1CCc2c(sc3ncnc(N4CCN(C(=O)C(CNC(C)C)c5ccc(Cl)cc5)CC4)c23)C1 (stereo not given)		75%	89%				88%	79%				
Cc1ccc(C(CNC(C)C)C(=O)N2CCN(c3ncnc4sc5c(c34)CCN(C)C5)CC2)cc1 (stereo not given)		78%	73%				90%	73%				
CC(C)NCC(C(=O)N1CCN(c2ncnc3sc4c(c23)CCN(C)C4)CC1)c1ccc(Br)cc1 (stereo not given)		69%	86%				88%	72%				
CC(C)NCC(C(=O)N1CCN(c2ncnc3sc4c(c23)CCC4)CC1)c1ccccc1Cl (stereo not given)		88%	101%				95%	92%				
CC(C)NCC(C(=O)N1CCN(c2ncnc3sc4c(c23)CCN(Cc2ccccc2)C4)CC1)c1ccc(Cl)cc1 (stereo not given)		71%	77%				80%	71%				
COc1ccc(C(CNC(C)C)C(=O)N2CCN(c3ncnc4sc5c(c34)CCC5)CC2)cc1 (stereo not given)		18%	86%				66%	42%				
CCN1CCc2c(sc3ncnc(N4CCN(C(=O)C(CNC(C)C)c5ccc(Cl)cc5)CC4)c23)C1 (stereo not given)		73%	82%				87%	71%				
CC(C)NCC(C(=O)N1CCN(c2ncnc3sc4c(c23)CCC4)CC1)c1ccc(Br)cc1 (stereo not given)	0.112 µM	1%	67%	0.202 µM	0.228 µM	0.095 µM	23%	20%	0.039 µM	0.521 µM		
